# Screens from PubChem.
# B2AR ag – agonists of human beta-2 adrenergic receptor inducing internalization; P07550; Am2.2-beta2AR cells, FAP receptor internalization, flow cytometry; response, % (no concentration beside the values); 340,000 tested, 0.43% active;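 active = response above a set limit, near 3 SD of response in nonfluorescent compounds, cut at about 42% in these data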
# TLR9-MyD88 block – inhibitors of human TLR9-MyD88 binding. Q9NR96+Q99836. 340,000 tested, 0.21% active. CHO BLA complementation TLR9-MyD88, CCF4 FRET ratio. inhibition, % at 4.98 µM;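 active = inhibition above the mean over all tested compounds plus 3 SD, cut at about 21% in these data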;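 note: 0% = DMSO only wells and 100% = clavulanate BLA inhibitor control wells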
# TLR4-MyD88 BLA – inhibitors of human TLR4-MyD88 binding | inhibition, % at 8.4 µM | HeLa CL3-4 TLR4/MyD88 BLA complementation, FRET ratio | 200,000 tested, 0.18% active | AID 861; in the data active = inhibition above about 25%;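 note: 0% = vehicle and 100% = reference inhibitor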
# Dynein cargo inh – blocks dynein driven cargo transport along microtubules; 3617.4 mouse cells, GR-EGFP nuclear translocation imaging; test concentration mostly 20 µM; stimulated with dexamethasone, 1 µM; hits give low values; z-score, hits read low; 220,000 tested, 0.47% active; AID 1381;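 active = plate z-score of nuclear minus cytoplasmic receptor signal below a set negative limit, without overly bright fluorescence or cell loss, cut at about -3.5 in these data, passing the limit was not always enough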;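 note: z-score of nuclear minus cytoplasmic ring GR-EGFP intensity difference per well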
#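 medium = tetracycline-free induction medium containing charcoal-stripped FBS | also added = 1.0 µM final dexamethasone stimulus | schedule = 48 h induction, 1 h compound, 30 min dex at 37 °C | technique = fixed, Hoechst-stained cells imaged at 10x for EGFP | measure = GR-EGFP nuclear translocation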
# NOD2 RIPK2 PPI – NOD2-RIPK2 protein interaction inhibition | AID 624267 | 360,000 tested, 0.38% active | CHO BLA complementation NOD2-RIPK2, CCF4 ratio | O43353 | inhibition, % at 4.98 µM; in the data active = inhibition above about 21%;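 note: 0% = vehicle only and 100% = reference blocker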
# ABHD5 PLIN5 PPI – blocks binding of human ABHD5 to perilipin-5; Split G. princeps luciferase complementation, luminescence, 4 h; inhibition, % at 4 µM; Q00G26+Q8WTS1; 360,000 tested, 0.78% active;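 active = inhibition above the mean inhibition across every tested compound plus 3 SD, cut at about 22% in these data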;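 note: 0% = DMSO only wells and the 100% control is not disclosed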
# ABHD5-PLIN5 conf – ABHD5-PLIN5 interaction inhibition, confirmed. shares compounds with ABHD5 PLIN5 PPI. biochemical ABHD5-PLIN5 interaction, luminescence. inhibition, % at 4 µM. 2,200 tested, 67% active. AID 651612; in the data active = inhibition above about 23%;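 note: 0% = DMSO vehicle wells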
# HNF4 counter – active in HNF4 split-luciferase counter-screen for ABHD5-PLIN5 inhibitors. shares compounds with ABHD5 PLIN5 PPI. HNF4 dimerization, luminescence, biochemical. inhibition, % at 4 µM. 2,200 tested, 77% active. AID 651674;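 active = mean inhibition across replicate wells exceeding the computed hit threshold, cut at about 13% in these data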;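 note: light from luciferase halves that rejoin when HNF4 fusion proteins dimerize; 0% = DMSO only wells and the 100% control is not given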
# Target sequence (P41235 whole entry, looked up, the tested form may be a part): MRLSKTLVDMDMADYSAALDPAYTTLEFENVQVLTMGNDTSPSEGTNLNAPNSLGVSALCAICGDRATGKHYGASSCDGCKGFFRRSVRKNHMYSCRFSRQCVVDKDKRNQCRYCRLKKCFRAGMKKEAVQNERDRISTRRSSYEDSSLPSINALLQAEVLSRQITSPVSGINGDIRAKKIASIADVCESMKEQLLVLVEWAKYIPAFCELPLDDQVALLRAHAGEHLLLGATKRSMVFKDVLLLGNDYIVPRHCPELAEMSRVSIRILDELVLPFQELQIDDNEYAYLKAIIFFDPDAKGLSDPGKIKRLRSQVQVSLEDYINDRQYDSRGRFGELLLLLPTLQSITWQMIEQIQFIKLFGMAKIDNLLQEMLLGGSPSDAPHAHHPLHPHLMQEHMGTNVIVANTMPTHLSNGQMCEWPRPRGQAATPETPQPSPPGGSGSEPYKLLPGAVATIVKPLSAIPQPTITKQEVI
# Starred values were filed as active, the others as inactive; · = no result shown. Rows were chosen to be rich in hits. Some 1.6% of all compounds tested hit in one or more screens of this group.
SMILES,B2AR ag,TLR9-MyD88 block,TLR4-MyD88 BLA,Dynein cargo inh,NOD2 RIPK2 PPI,ABHD5 PLIN5 PPI,ABHD5-PLIN5 conf,HNF4 counter
COC1CC(C)C(OC)c2cc(O)cc(c2O)NC(=O)C(C)=CC=CC(C)C(OC(N)=O)C(C)=CC(C)C1OC (configuration not stated),1,8,·,·,-4,43*,52*,93*
CC(=O)c1cccc(NC(=O)c2cccc3c(-c4cnn(C)c4)coc23)c1,·,·,·,·,-1,-2,·,·
COc1ccccc1C1CC(c2cccs2)=Nc2ccccc2S1 (configuration not stated),7,0,5,0.89,7,45*,-5,5
N#Cc1ncc(Cc2ccccc2)nc1C#N,13,-5,·,·,-10,30*,46*,21*
CC(=O)c1cccc(NC(=O)/C(=C/c2ccco2)NC(=O)c2ccco2)c1,-3,0,·,·,-3,2,·,·
Fc1ccc(C2=NN(c3ccccc3)C(c3ccco3)C2)cc1 (configuration not stated),12,-6,-13,-0.83,-2,-13,·,·
O=C(O)/C=C1\NC(=O)c2ccccc21,12,6,-4,3,1,-2,·,·
CCOC(=O)N1CCC(N2C(=O)c3ccccc3C2Nc2cc(OC)c(OC)c(OC)c2)CC1 (configuration not stated),0,-3,-1,0.49,11,-6,·,·
O=C(Nc1cccc2c1CCCC2)c1cc(C2CCCCN2C(=O)c2cccs2)on1 (configuration not stated),·,·,·,·,-9,1,·,·
Cc1nc(SCC(=O)N(C)Cc2ccco2)c2c(C)c(C)sc2n1,14,6,-18,-0.5,-4,32*,18,22*
O=C(NC(=S)NC1CCCCC1)c1ccc(F)cc1,-7,8,·,·,0,-12,·,·
CCOc1ccc(N=Nc2ccc(O)c3ncccc23)cc1,23,0,·,·,-2,3,·,·
COc1cc(C=C2CN(C)C(=O)C2=O)ccc1O,·,-3,·,·,-2,9,·,·
C#CC[N+](C)(C)CCCCCCCCCC,7,-5,-4,2,-4,8,·,·
COc1ccc(C(=O)CCN2CCN(c3ccccc3F)CC2)cc1,-2,1,6,-0.83,2,2,·,·
C#CCNC(=O)C1=C[C@H](C2CCCCC2)[C@@H](CCCO)[C@H](OCC)O1,3,1,-16,-0.58,-11,101*,3,1
CN(C)/N=C/C=C1\CCC/C(=C\c2ccc(F)c(F)c2)C1=O,3,·,0,-3,-1,53*,71*,73*
CC[n+]1ccc(/C=C/c2ccc(N(C)C)cc2)c2ccccc21,-119,1,-3,-1,-4,28*,32*,33*
O=C(Oc1ccccc1/C=C\C(=O)c1cc2ccccc2o1)c1ccccc1,-7,-7,7,-3.1,-4,30*,99*,101*
Cc1ccc(-c2ccc(CCC(=O)O)o2)cc1,7,-4,-6,-1,-17,28*,13,44*
C=CCNc1oc(-c2cccc(Cl)c2)nc1C#N,28,5,·,·,7,24*,47*,41*
CNC[C@@H]1Oc2ccc(NS(=O)(=O)c3ccc(Cl)cc3)cc2C(=O)N([C@H](C)CO)C[C@@H]1C,-10,-5,·,·,-11,25*,19,-4
Cc1ccc(NCc2nc3ccccc3n2CCOc2ccccc2)cc1,7,-5,-7,-1.3,-1,26*,6,2
FC(F)(F)c1cccc(NC(=S)N(CCCN2CCCC2)Cc2cccn2Cc2ccc(Cl)cc2)c1,20,-2,4,0.21,8,42*,12,-12
CN(c1ccccc1)S(=O)(=O)c1cccc(NC(=O)CSc2nccc(=O)[nH]2)c1,-9,-6,·,·,-2,-15,·,·
SMILES,B2AR ag,TLR9-MyD88 block,TLR4-MyD88 BLA,Dynein cargo inh,NOD2 RIPK2 PPI,ABHD5 PLIN5 PPI,ABHD5-PLIN5 conf,HNF4 counter
O=C(Cn1c(=O)n(Cc2ccco2)c(=O)c2ccccc21)Nc1cccc(Cl)c1,-3,11,-5,-1.3,-12,42*,18,10
Cc1ccc(NC(=O)C(OC(=O)c2cnc(C)cn2)c2ccccc2)c([N+](=O)[O-])c1 (configuration not stated),-6,-7,·,·,0,2,·,·
COc1ccc(C(=O)/C=C/c2ccccc2)c(O)c1,-4,6,4,-3.1,-6,30*,66*,47*
O=C(COc1ccccc1F)N1CCCc2ccccc21,-3,-2,·,·,2,10,·,·
O=C(O)CC(O)(CC(=O)O)C(=O)O,0,-1,·,·,-1,23*,80*,23*
O=C(O)C1CCC(C(=O)O)SS1 (configuration not stated),0,1,·,·,4,11,·,·
O=C(CSc1nnc(-c2cnccn2)n1Cc1ccco1)c1ccc2ccccc2c1,3,3,-5,-0.8,-1,37*,16,27*
O=C(C=Cc1ccccc1F)c1ccccc1,·,·,·,·,3,69*,87*,79*
Cc1ccc(NC2C(=O)NC(=O)NC2=O)cc1,7,11,·,·,-6,44*,10,15*
COc1ccc(CCN2CC(C(=O)N(C)CC(=O)Nc3ccc(F)c(F)c3F)CC2=O)cc1OC (configuration not stated),2,-5,·,·,1,-3,·,·
CC1=C(C)CS(=O)N(S(=O)(=O)c2ccccc2)C1 (configuration not stated),6,7,-1,-0.49,3,58*,72*,101*
CCCCCc1cc(=O)oc2c(C(CCN(CC)CC)c3cc(OC)c(OC)c(OC)c3)c(OC)cc(OC)c12 (configuration not stated),44*,9,·,-4.9,13,27*,16,2
Nc1ccn(C2CSC(CO)O2)c(=O)n1 (configuration not stated),·,·,·,·,3,1,·,·
Cc1sc2ncn(CC(=O)NCc3ccco3)c(=O)c2c1-c1ccc(F)cc1,0,-2,3,-1.1,8,29*,56*,62*
CCSc1ccc2c(c1)N(CCCN1CCN(C)CC1)c1ccccc1S2,29,-1,·,·,-1,24*,36*,8
